Experimental data taken from ChEMBL document CHEMBL1138783, “Subtype selective substrates for histone deacetylases” (J Med Chem, 2004).
Square brackets hold non-standard residues; d marks the D form. Peptide text beside a SMILES is read from it. * marks the point of attachment. Asu = N[C@@H](CCCCCC(=O)O)C(=O)O; Aib = CC(C)(N)C(=O)O; NHOH = ON*

What was measured:
Histone deacetylase [1] = experiment: Inhibitory concentration against rat liver histone deacetylase (HDAC) with substrate 5a
Histone deacetylase [2] = experiment: Inhibitory concentration against rat liver histone deacetylase (HDAC) with substrate 3a
[3] = system: histone deacetylase (HDAC); experiment: Percent conversion by rat liver histone deacetylase (HDAC) was determined after 3 h; assay type: ADME; conditions: read-out: Conversion
How it was run: (§1)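 Deacetylase from rat liver, purified by ammonium sulfate precipitation and Q-sepharose NaCl-gradient chromatography (class I and II subtypes), in phosphate buffer pH 7.9 (EDTA, NaCl, glycerol, 2-mercaptoethanol). Enzyme preincubated 15 min at 4 °C, then run at 37 °C with candidate substrate and 7-hydroxycoumarin internal standard. Stopped with HCl/sodium acetate, ethyl acetate extraction, reversed-phase HPLC with fluorescence detection. Conversion taken against no-enzyme control. Duplicates.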

[4] = system: histone deacetylase (HDAC); experiment: Percent conversion by rat liver histone deacetylase (HDAC) was determined after 1 h; assay type: ADME; conditions: read-out: Conversion; how it was run: as §1
[5] = system: histone deacetylase (HDAC); experiment: Percent conversion by rat liver histone deacetylase (HDAC) was determined after 24 h; assay type: ADME; conditions: read-out: Conversion; how it was run: as §1
[6] = system: histone deacetylase (HDAC); experiment: Percent conversion by rat liver histone deacetylase (HDAC) was determined after 6 h; assay type: ADME; conditions: read-out: Conversion; how it was run: as §1
[7] = system: histone deacetylase (HDAC); experiment: Percent conversion by rat liver histone deacetylase (HDAC) was determined after 2 h; assay type: ADME; conditions: read-out: Conversion; how it was run: as §1
Histone deacetylase [8] = experiment: Inhibitory activity against rat liver Histone deacetylase with substrate 5b
Histone deacetylase [9] = experiment: Inhibitory activity against rat liver Histone deacetylase with substrate 3b
Histone deacetylase [10] = experiment: Inhibitory activity against rat liver Histone deacetylase with substrate 3a
[11] = system: HDAC6/HDAC1 (Homo sapiens); experiment: Selectivity ratio for Histone deacetylase 6 versus Histone deacetylase 1

Structure (SMILES) | IC50 (Histone deacetylase [1]) | IC50 (Histone deacetylase [2]) | metabolised at 3 h [3] | metabolised at 1 h [4] | metabolised at 24 h [5] | metabolised at 6 h [6] | metabolised at 2 h [7] | IC50 (Histone deacetylase [8]) | IC50 (Histone deacetylase [9]) | IC50 (Histone deacetylase [10]) | Selectivity [11]
CN(C)c1ccc(C(=O)NCCCCCC(=O)NO)cc1 | 640 nM | 216 nM |  |  |  |  |  |  |  |  | 
CCCC(=O)NCCCC[C@H](NC(=O)OCc1ccccc1)C(=O)Nc1ccc2c(C)cc(=O)oc2c1 |  |  | 12% | 0% | 48% | 21% | 1% |  |  |  | 
Cc1cc(=O)oc2cc(NC(=O)[C@H](CCCCNC(=O)C(F)(F)F)NC(=O)OCc3ccccc3)ccc12 |  |  | 57% | 16% | 64% | 54% | 41% |  |  |  | 
O=C(CCCCC[C@@H]1NC(=O)[C@H]2CCCN2C(=O)[C@H](Cc2ccccc2)NC(=O)[C@H](Cc2ccccc2)NC1=O)NO |  |  |  |  |  |  |  | 65.6 nM | 411 nM | 349 nM | 
CC(=O)NCCCC[C@@H](NC(=O)OCc1ccccc1)C(=O)Nc1ccc2c(C)cc(=O)oc2c1 |  |  | 0% | 0% | 14% | 3% | 9% |  |  |  | 
Cc1cc(=O)oc2cc(NC(=O)[C@H](CCCCNC(=O)Cc3ccccc3)NC(=O)OCc3ccccc3)ccc12 |  |  | 0% | 0% | 0% | 0% | 0% |  |  |  | 
CN(C)c1ccc(C(=O)NCCCCCCC(=O)NO)cc1 |  |  |  |  |  |  |  | 3512 nM | 148 nM | 78.2 nM | 
CN(C)c1ccc(C(=O)NCCCCCCCC(=O)NO)cc1 |  |  |  |  |  |  |  | 241 nM | 488 nM | 256 nM | 
CC[C@@H](C)[C@@H]1NC(=O)[C@@H](Cc2ccc(OC)cc2)NC(=O)[C@H](CCCCCC(=O)NO)NC(=O)[C@H]2CCCN2C1=O |  |  |  |  |  |  |  | 6.29 nM | 80.4 nM | 55.7 nM | 34
CC(=O)NCCCC[C@H](NC(=O)OC(C)(C)C)C(=O)Nc1ccc2c(C)cc(=O)oc2c1 |  |  | 70% | 38% | 100% | 91% | 60% |  |  |  | 
CCC(=O)NCCCC[C@H](NC(=O)OCc1ccccc1)C(=O)Nc1ccc2c(C)cc(=O)oc2c1 |  |  | 47% | 20% | 87% | 74% | 33% |  |  |  | 
CC1(C)NC(=O)[C@H](CCCCCC(=O)NO)NC(=O)[C@H]2CCCN2C(=O)[C@H](Cc2ccccc2)NC1=O (cyclo([Aib]F[dP][Asu](NHOH))) |  |  |  |  |  |  |  | 21.2 nM | 226 nM | 137 nM | 
CC(=O)NCCCC[C@H](NC(=O)OC(C)(C)C)C(=O)Nc1ccc2c(C(F)(F)F)cc(=O)oc2c1 |  |  | 47% | 30% | 96% | 68% | 43% |  |  |  | 
CC(=O)NCCCC[C@H](NC(=O)OCc1ccccc1)C(=O)Nc1ccc2c(C)cc(=O)oc2c1 |  |  | 93% | 67% | 100% | 96% | 87% |  |  |  | 
CC(=O)NCCCC[C@H](NC(=O)OCC1c2ccccc2-c2ccccc21)C(=O)Nc1ccc2c(C)cc(=O)oc2c1 |  |  | 78% | 47% | 90% | 86% | 74% |  |  |  | 
